Measurements of several laboratories.
CDK17: Cyclin-dependent kinase 17 (CDK17, Homo sapiens, UniProt Q00537)
CDK17 with cyclin Y: Cyclin-dependent kinase 17, with cyclin Y (CDK17, Homo sapiens, UniProt Q00537)

Cn1c2c(Cl)c(Cl)ccc2c2cc(N)[nH]c(=O)c21  ΔTm (CDK17; thermal stability, DSF; 10 µM): 0.6 °C
Nc1ncnc2occ(-c3ccc(NC(=O)Nc4cc(C(F)(F)F)ccc4F)cc3)c12  remaining signal (CDK17; cell-free assay, inhibitor; 20 µM): 0.4%
Cn1c2c(c3ccccc31)C(C#N)C(C)(C)NC2=O (stereo not shown)  ΔTm (CDK17; thermal stability, DSF; 10 µM): 0 °C
Cc1ccc(C(=O)NCc2ccsc2)cc1C#Cc1cn(C(C)C)c2ncnc(N)c12  activity vs control (CDK17 with cyclin Y; enzyme activity, inhibitor; 1 µM): 104%
C[C@@H]1CCN(c2nccc(-c3cnn4ncccc34)n2)C1  remaining binding (CDK17; binding; 1 µM): 100%
COc1ccc2cc(OCC3(C(=O)O)CN(C(=O)c4ccc(F)cc4)C3)ccc2c1  remaining binding (CDK17; cell-free assay, competition with immobilised ligand; 1 µM): 100%
Cn1c2c(c3ccc(Cl)c(Cl)c31)C(C#N)C(C)(C)NC2=O (stereo not shown)  ΔTm (CDK17; thermal stability, DSF; 10 µM): 1.1 °C
O=C(Nc1cnc(Oc2ccc(F)cc2)nc1)N1CCc2ncccc2[C@@H]1c1ccc(F)cc1  remaining binding (CDK17; cell-free assay, competition with immobilised ligand; 1 µM): 97%
Cn1c2c(Cl)c(Cl)ccc2c2cc[nH]c(=O)c21  ΔTm (CDK17; thermal stability, DSF; 10 µM): -0.4 °C
COc1cccc2c(NCc3ccccc3)nc(-n3c(N)nc4ccccc43)nc12  inhibition (CDK17; target engagement in cells, inhibitor, chemoproteomics; 20 mM): -40.2%
Cc1sc(C(=O)NC2COC2)cc1-n1cc(NC(=O)Nc2c(F)cccc2Cl)cn1  remaining activity (CDK17 with cyclin Y; enzyme activity, inhibitor; 10 µM): 102%
c1ccc(CNc2nc(N3CCOc4ccccc43)nc3c2CCCC3)cc1  inhibition (CDK17; target engagement in cells, inhibitor, chemoproteomics; 20 mM): -12.4%
Cc1nccc(COC(=O)N2C[C@@H]3[C@@H](CNC(=O)c4ccc5[nH]nnc5c4)[C@@H]3C2)n1  remaining binding (CDK17; cell-free assay, competition with immobilised ligand; 1 µM): 90%
